# From ChEMBL document CHEMBL3132813, “Exploring novel strategies for AIDS protozoal pathogens: α-helix mimetics targeting a key allosteric protein-protein interaction in C. hominis TS-DHFR” (Medchemcomm, 2013)
# Experiments:
# [1] = Inhibition of DHFR activity of Cryptosporidium hominis thymidylate synthase-dihydrofolate reductase beta face mutant by steady state kinetic assay
# How it was run: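 Recombinant bifunctional TS–DHFR, Beta Face crossover-helix mutant, expressed in E. coli BL21. DHFR reaction was followed spectroscopically at 340 nm under steady-state conditions. Helix mimetic was added from a DMSO stock and preincubated with enzyme and substrates for 30 minutes before the reaction was started. Rates were normalized to a matched DMSO blank and fit as dose–response to give the IC50, reported as mean ± SD.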
# Dihydrofolate reductase = biological target: T1, Dihydrofolate reductase (Homo sapiens, UniProt P00374); assay: Inhibition of human DHFR
# T1 sequence (P00374 whole entry): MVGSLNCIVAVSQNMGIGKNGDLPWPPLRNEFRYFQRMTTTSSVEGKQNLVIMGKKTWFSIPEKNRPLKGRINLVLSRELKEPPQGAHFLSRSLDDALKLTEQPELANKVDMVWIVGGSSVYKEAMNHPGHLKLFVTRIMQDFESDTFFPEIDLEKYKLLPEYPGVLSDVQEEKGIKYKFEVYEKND
# How it was run: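 Steady-state spectrophotometric assay at 340 nm, run separately for DHFR and TS reactions. Compound preincubated 30 min with enzyme and substrates before starting the reaction. Identical enzyme and ligand concentrations for all targets. DMSO-matched blank; rates normalized to it. IC50 as mean ± standard deviation.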
# Cryptosporidium hominis = assay: Inhibition of DHFR activity of Cryptosporidium hominis thymidylate synthase-dihydrofolate reductase beta face mutant by steady state kinetic assay relative wild type TS-DHFR
# How it was run: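 Bifunctional TS–DHFR enzymes (wild type and crossover-helix mutants) were over-expressed in E. coli BL21 and purified. DHFR activity was followed at 340 nm by steady-state spectroscopy. Enzyme and substrates were preincubated with mimetic for 30 min before starting the reaction. Rates were normalized to a matched DMSO blank. Enzyme and ligand concentrations were the same for each target, and IC50 was given as mean ± SD.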
structure (smiles),measurement,setting,value
CC(C)CN(C(=O)Nc1ccc(CCC(=O)O)cc1Cc1ccccc1)C(=O)c1ccc(OCC(=O)O)c(Cc2ccccc2)c1,IC50,[1],18 µM
same,IC50,Dihydrofolate reductase,> 1000 µM
same,Ratio IC50,Cryptosporidium hominis,10
